# Reference: ChEMBL document CHEMBL1130127, “Synthesis, photophysical properties, in vivo photosensitizing efficacy, and human serum albumin binding properties of some novel bacteriochlorins” (J Med Chem, 1997)
# The source made the active and inactive calls. No cut-off for these calls is given here.
# Key:
# Mus musculus [1] = assay: The compound was tested in vivo for photosensitizing efficacy in DBA/2 Mice at (1-5 days) 3 hours post injection at 5.0 mg/kg concentration; No response; assay type: functional, organism-based; design: dose 5 mg/kg
# How it was run: (§1)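 Female DBA/2 HA-DD mice, 5-7 weeks old. A 1 mm SMT-F tumor piece from a donor was trocar-implanted subcutaneously in the axilla. At about 5 mm tumor diameter, sensitizer in 1% Tween 80/water was given iv; dose was based on extinction coefficient. At 3 or 24 h after injection, restrained mice had the tumor lit with 135 J/cm2 laser light at the in vivo long-wavelength maximum. Tumor response was followed to day 30; six mice/group.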
# Mus musculus [2] = assay: The compound was tested in vivo for photosensitizing efficacy in DBA/2 Mice transplanted with SMT/F tumors and the activity is expressed as % response (11-15 days) 3 hours post injection at 5.0 mg/kg concentration; No response; assay type: functional, organism-based; design: dose 5 mg/kg; how it was run: as §1
# Mus musculus [3] = assay: The compound was tested in vivo for photosensitizing efficacy in DBA/2 Mice transplanted with SMT/F tumors and the activity is expressed as % response (16-20 days) 3 hours post injection at 5.0 mg/kg concentration; No response; assay type: functional, organism-based; design: dose 5 mg/kg; how it was run: as §1
# Mus musculus [4] = assay: The compound was tested in vivo for photosensitizing efficacy in DBA/2 Mice transplanted with SMT/F tumors and the activity is expressed as % response (21-25 days) 3 hours post injection at 5.0 mg/kg concentration; No response; assay type: functional, organism-based; design: dose 5 mg/kg; how it was run: as §1
# Mus musculus [5] = assay: The compound was tested in vivo for photosensitizing efficacy in DBA/2 Mice transplanted with SMT/F tumors and the activity is expressed as % response (26-30 days) 3 hours post injection at 5.0 mg/kg concentration; No response; assay type: functional, organism-based; design: dose 5 mg/kg; how it was run: as §1
# Mus musculus [6] = assay: The compound was tested in vivo for photosensitizing efficacy in DBA/2 Mice transplanted with SMT/F tumors and the activity is expressed as % response (6-10 days) 3 hours post injection at 5.0 mg/kg concentration; No response; assay type: functional, organism-based; design: dose 5 mg/kg; how it was run: as §1
# Albumin [7] = target: T1, Albumin (Homo sapiens, UniProt P02768); assay: Binding affinity against Human serum albumin(Site I).
# How it was run: (§2)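 Fluorometric titration: HSA and sensitizer fixed at 1 × 10^-6 mol/L. Site probe varied 4 × 10^-7 to 2 × 10^-6 mol/L: DNSA for site I, read at 472 nm; DP for site II, read at 476 nm; excitation 340 nm. Incubated 4 °C, pH 7.0, 4 h, dark. Bound probe taken from standard curves of free probe (water) and HSA-bound probe (2.5 × 10^-5 mol/L HSA).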
# Mus musculus [8] = assay: The compound was tested in vivo for photosensitizing efficacy in DBA/2 Mice transplanted with SMT/F tumors and the activity is expressed as % response at (21-25 days) 3 hours post injection at 2.5 mg/kg concentration; assay type: functional; how it was run: as §1
# Mus musculus [9] = assay: The compound was tested in vivo for photosensitizing efficacy in DBA/2 Mice transplanted with SMT/F tumors and the activity is expressed as % response at (1-5 days) 24 hours post injection at 5.0 mg/kg concentration; No response; assay type: functional, organism-based; design: dose 5 mg/kg; how it was run: as §1
# Mus musculus [10] = assay: The compound was tested in vivo for photosensitizing efficacy in DBA/2 Mice transplanted with SMT/F tumors and the activity is expressed as % response at (1-5 days) 3 hours post injection at 1 mg/kg concentration; assay type: functional; how it was run: as §1
# Mus musculus [11] = assay: The compound was tested in vivo for photosensitizing efficacy in DBA/2 Mice transplanted with SMT/F tumors and the activity is expressed as % response at (1-5 days) 3 hours post injection at 2.5 mg/kg concentration; assay type: functional; how it was run: as §1
# Mus musculus [12] = assay: The compound was tested in vivo for photosensitizing efficacy in DBA/2 Mice transplanted with SMT/F tumors and the activity is expressed as % response at (11-15 days) 24 hours post injection at 5 mg/kg concentration; No response; assay type: functional, organism-based; design: dose 5 mg/kg; how it was run: as §1
# Mus musculus [13] = assay: The compound was tested in vivo for photosensitizing efficacy in DBA/2 Mice transplanted with SMT/F tumors and the activity is expressed as % response at (11-15 days) 3 hours post injection at 1 mg/kg concentration; assay type: functional; how it was run: as §1
# Mus musculus [14] = assay: The compound was tested in vivo for photosensitizing efficacy in DBA/2 Mice transplanted with SMT/F tumors and the activity is expressed as % response at (11-15 days) 3 hours post injection at 2.5 mg/kg concentration; assay type: functional; how it was run: as §1
# Mus musculus [15] = assay: The compound was tested in vivo for photosensitizing efficacy in DBA/2 Mice transplanted with SMT/F tumors and the activity is expressed as % response at (16-20 days) 24 hours post injection at 5 mg/kg concentration; No response; assay type: functional, organism-based; design: dose 5 mg/kg; how it was run: as §1
# Mus musculus [16] = assay: The compound was tested in vivo for photosensitizing efficacy in DBA/2 Mice transplanted with SMT/F tumors and the activity is expressed as % response at (16-20 days) 3 hours post injection at 1 mg/kg concentration; assay type: functional; how it was run: as §1
# Mus musculus [17] = assay: The compound was tested in vivo for photosensitizing efficacy in DBA/2 Mice transplanted with SMT/F tumors and the activity is expressed as % response at (16-20 days) 3 hours post injection at 2.5 mg/kg concentration; assay type: functional; how it was run: as §1
# Mus musculus [18] = assay: The compound was tested in vivo for photosensitizing efficacy in DBA/2 Mice transplanted with SMT/F tumors and the activity is expressed as % response at (26-30 days) 24 hours post injection at 5 mg/kg concentration; No response; assay type: functional, organism-based; design: dose 5 mg/kg
# Mus musculus [19] = assay: The compound was tested in vivo for photosensitizing efficacy in DBA/2 Mice transplanted with SMT/F tumors and the activity is expressed as % response at (26-30 days) 3 hours post injection at 1 mg/kg concentration; assay type: functional
# Mus musculus [20] = assay: The compound was tested in vivo for photosensitizing efficacy in DBA/2 Mice transplanted with SMT/F tumors and the activity is expressed as % response at (26-30 days) 3 hours post injection at 2.5 mg/kg concentration; assay type: functional
# Mus musculus [21] = assay: The compound was tested in vivo for photosensitizing efficacy in DBA/2 Mice transplanted with SMT/F tumors and the activity is expressed as % response at (6-10 days) 24 hours post injection at 5 mg/kg concentration; No response; assay type: functional, organism-based; design: dose 5 mg/kg
# Mus musculus [22] = assay: The compound was tested in vivo for photosensitizing efficacy in DBA/2 Mice transplanted with SMT/F tumors and the activity is expressed as % response at (6-10 days) 3 hours post injection at 1 mg/kg concentration; assay type: functional
# Mus musculus [23] = assay: The compound was tested in vivo for photosensitizing efficacy in DBA/2 Mice transplanted with SMT/F tumors and the activity is expressed as % response at (6-10 days) 3 hours post injection at 2.5 mg/kg concentration; assay type: functional
# How it was run: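 SMT-F tumor piece (1 mm) from donor implanted subcutaneously by trocar into axilla of 5–7-week-old female DBA/2 HA-DD mice; treated at ~5 mm diameter. Sensitizer dissolved in 1% Tween 80/water, given iv; 3 h later restrained mouse's tumor illuminated with 135 J/cm2 laser light at in vivo long-wavelength absorption maximum. Tumor response scored over 30 days; six mice/group.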
# Mus musculus [24] = assay: The compound was tested in vivo for photosensitizing efficacy in DBA/2 Mice transplanted with SMT/F tumors and the activity is expressed as % response at (21-25 days) 24 hours post injection at 5 mg/kg concentration; No response; assay type: functional, organism-based; design: dose 5 mg/kg; how it was run: as §1
# Mus musculus [25] = assay: The compound was tested in vivo for photosensitizing efficacy in DBA/2 Mice transplanted with SMT/F tumors and the activity is expressed as % response at (21-25 days) 3 hours post injection at 1 mg/kg concentration; assay type: functional; how it was run: as §1
# Albumin [26] = target: T1, Albumin; assay: Binding affinity against Human serum albumin(Site II).; how it was run: as §2
# T1 sequence (P02768 whole entry): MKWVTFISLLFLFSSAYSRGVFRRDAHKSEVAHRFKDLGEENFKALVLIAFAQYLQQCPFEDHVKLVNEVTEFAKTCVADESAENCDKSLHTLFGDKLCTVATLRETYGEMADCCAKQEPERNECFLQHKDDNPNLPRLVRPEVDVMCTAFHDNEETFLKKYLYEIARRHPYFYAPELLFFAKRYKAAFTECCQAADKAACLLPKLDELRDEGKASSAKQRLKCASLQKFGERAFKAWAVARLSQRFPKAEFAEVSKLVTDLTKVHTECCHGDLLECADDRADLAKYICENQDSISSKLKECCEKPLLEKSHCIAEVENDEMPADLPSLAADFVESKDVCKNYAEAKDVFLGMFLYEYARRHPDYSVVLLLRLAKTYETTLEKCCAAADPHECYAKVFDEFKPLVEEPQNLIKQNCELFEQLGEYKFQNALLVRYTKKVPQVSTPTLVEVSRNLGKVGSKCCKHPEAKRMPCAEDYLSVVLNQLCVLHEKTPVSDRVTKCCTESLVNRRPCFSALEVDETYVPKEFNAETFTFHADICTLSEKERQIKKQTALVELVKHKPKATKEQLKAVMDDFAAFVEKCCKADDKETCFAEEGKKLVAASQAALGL
smiles,measurement,setting,value
CCc1c(C)c2[nH]c1cc1[nH]c(cc3nc4c(c5nc(c2C=O)[C@@H](C)[C@@H]5CCC(=O)OC)CCC4=C3C)C(O)(CC)C1(C)O (some centres not stated),Response,Mus musculus [1],inactive
same,Response,Mus musculus [2],inactive
same,Response,Mus musculus [3],inactive
same,Response,Mus musculus [4],inactive
same,Response,Mus musculus [5],inactive
same,Response,Mus musculus [6],inactive
same,Binding constant,Albumin [7],500000 l M-1
CCc1c(C)c2[nH]c1cc1[nH]c(cc3nc4c(c5nc(c2C=O)[C@@H](C)[C@@H]5CCC(=O)NC(CC(=O)OC(C)(C)C)C(=O)OC(C)(C)C)CCC4=C3C)C(=O)C1(C)CC (some centres not stated),Response,Mus musculus [8],60%
same,Response,Mus musculus [9],inactive
same,Response,Mus musculus [10],100%
same,Response,Mus musculus [11],100%
same,Response,Mus musculus [12],inactive
same,Response,Mus musculus [13],60%
same,Response,Mus musculus [14],60%
same,Response,Mus musculus [15],inactive
same,Response,Mus musculus [16],60%
same,Response,Mus musculus [17],60%
same,Response,Mus musculus [18],inactive
same,Response,Mus musculus [19],50%
same,Response,Mus musculus [20],60%
same,Response,Mus musculus [21],inactive
same,Response,Mus musculus [22],80%
same,Response,Mus musculus [23],100%
same,Response,Mus musculus [24],inactive
same,Response,Mus musculus [25],50%
same,Binding constant,Albumin [7],500000 l M-1
same,Binding constant,Albumin [26],500000 l M-1
